Reference: ChEMBL document CHEMBL4251655 (Eur J Med Chem, 2018)

Assays:
[1] = Lipophilicity, log D at pH 7.4 by shake flask method; details: buffer
[2] = target: Tyrosine-protein kinase ABL1 (Homo sapiens) (UniProt P00519); assay: Inhibition of recombinant human His-tagged ABL1 expressed in baculovirus expression system at 1 uM relative to control
Outline: (§1)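 Forty-kinase selectivity panel; each compound tested at a single 1 µM concentration in the presence of 1 mM ATP; result given as percent inhibition.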

[3] = target: T1, Aurora kinase A (Homo sapiens) (UniProt O14965); assay: Inhibition of recombinant full length human His-tagged AURKA expressed in baculovirus expression system at 1 uM relative to control; outline: as §1
T1 sequence (whole entry): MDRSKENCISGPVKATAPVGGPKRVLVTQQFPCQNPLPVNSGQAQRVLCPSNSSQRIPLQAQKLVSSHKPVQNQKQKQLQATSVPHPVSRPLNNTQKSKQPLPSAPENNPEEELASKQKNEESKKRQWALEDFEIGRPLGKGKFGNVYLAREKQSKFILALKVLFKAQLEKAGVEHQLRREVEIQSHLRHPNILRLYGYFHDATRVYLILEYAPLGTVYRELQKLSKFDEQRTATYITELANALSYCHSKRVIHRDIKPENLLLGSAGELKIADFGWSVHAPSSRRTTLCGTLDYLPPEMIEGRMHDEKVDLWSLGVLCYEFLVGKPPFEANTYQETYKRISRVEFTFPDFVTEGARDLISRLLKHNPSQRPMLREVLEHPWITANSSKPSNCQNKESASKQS

[4] = target: Tyrosine-protein kinase BTK (Homo sapiens) (UniProt Q06187); assay: Inhibition of recombinant full length human His-tagged BTK expressed in baculovirus expression system at 1 uM relative to control; outline: as §1
[5] = target: T2, Serine/threonine-protein kinase Chk1 (Homo sapiens) (UniProt O14757); assay: Inhibition of recombinant full length human His-tagged CHEK1 expressed in baculovirus expression system at 1 uM relative to control; outline: as §1
T2 sequence (whole entry): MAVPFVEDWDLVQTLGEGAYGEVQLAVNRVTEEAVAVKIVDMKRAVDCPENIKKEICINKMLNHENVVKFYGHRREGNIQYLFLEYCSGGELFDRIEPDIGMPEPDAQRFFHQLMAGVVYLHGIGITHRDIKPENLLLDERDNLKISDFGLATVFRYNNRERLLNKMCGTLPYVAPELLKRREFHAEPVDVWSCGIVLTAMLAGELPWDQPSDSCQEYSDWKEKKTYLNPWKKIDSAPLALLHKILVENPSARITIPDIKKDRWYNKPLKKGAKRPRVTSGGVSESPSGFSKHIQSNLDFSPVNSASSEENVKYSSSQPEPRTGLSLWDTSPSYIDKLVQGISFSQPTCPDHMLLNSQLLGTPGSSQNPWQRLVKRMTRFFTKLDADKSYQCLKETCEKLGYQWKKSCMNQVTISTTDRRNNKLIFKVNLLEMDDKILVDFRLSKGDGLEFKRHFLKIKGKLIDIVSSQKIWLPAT

[6] = target: Tyrosine-protein kinase Lck (Homo sapiens) (UniProt P06239); assay: Inhibition of recombinant human full length His-tagged LCK expressed in baculovirus expression system at 1 uM relative to control; outline: as §1
Sequence of Tyrosine-protein kinase Lck (Homo sapiens) (P06239 2-509 limits assumed): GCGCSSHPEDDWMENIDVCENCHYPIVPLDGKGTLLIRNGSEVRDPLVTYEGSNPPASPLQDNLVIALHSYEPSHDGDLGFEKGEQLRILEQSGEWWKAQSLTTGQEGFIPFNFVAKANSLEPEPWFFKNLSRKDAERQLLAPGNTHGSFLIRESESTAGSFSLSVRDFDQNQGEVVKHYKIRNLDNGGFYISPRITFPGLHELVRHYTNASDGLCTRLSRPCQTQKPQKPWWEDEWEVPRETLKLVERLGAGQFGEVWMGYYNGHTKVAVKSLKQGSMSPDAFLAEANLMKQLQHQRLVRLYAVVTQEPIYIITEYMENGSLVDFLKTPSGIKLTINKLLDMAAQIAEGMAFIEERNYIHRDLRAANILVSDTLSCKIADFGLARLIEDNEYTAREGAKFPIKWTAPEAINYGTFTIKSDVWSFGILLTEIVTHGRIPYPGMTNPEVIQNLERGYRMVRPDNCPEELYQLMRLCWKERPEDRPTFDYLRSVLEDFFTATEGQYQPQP

[7] = target: Mitogen-activated protein kinase 1 (Homo sapiens) (UniProt P28482); assay: Inhibition of recombinant full length human GST-tagged MAPK1 expressed in Escherichia coli at 1 uM relative to control; outline: as §1
Sequence of Mitogen-activated protein kinase 1 (Homo sapiens) (P28482 whole entry, the tested form may be a part): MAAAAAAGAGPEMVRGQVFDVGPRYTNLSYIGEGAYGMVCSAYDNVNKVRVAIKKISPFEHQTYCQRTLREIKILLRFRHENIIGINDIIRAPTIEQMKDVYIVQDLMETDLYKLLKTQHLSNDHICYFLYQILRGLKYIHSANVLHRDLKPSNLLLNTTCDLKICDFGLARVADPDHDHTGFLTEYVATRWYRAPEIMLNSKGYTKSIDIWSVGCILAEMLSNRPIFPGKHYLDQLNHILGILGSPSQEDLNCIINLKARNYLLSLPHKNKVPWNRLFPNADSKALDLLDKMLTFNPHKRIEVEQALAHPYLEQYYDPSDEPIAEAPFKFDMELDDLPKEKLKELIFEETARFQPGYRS

[8] = target: Hepatocyte growth factor receptor (Homo sapiens) (UniProt P08581); assay: Inhibition of recombinant human His-tagged c-Met cytoplasmic domain expressed in baculovirus expression system at 1 uM relative to control; outline: as §1
Sequence of Hepatocyte growth factor receptor (Homo sapiens) (P08581 whole entry, the tested form may be a part): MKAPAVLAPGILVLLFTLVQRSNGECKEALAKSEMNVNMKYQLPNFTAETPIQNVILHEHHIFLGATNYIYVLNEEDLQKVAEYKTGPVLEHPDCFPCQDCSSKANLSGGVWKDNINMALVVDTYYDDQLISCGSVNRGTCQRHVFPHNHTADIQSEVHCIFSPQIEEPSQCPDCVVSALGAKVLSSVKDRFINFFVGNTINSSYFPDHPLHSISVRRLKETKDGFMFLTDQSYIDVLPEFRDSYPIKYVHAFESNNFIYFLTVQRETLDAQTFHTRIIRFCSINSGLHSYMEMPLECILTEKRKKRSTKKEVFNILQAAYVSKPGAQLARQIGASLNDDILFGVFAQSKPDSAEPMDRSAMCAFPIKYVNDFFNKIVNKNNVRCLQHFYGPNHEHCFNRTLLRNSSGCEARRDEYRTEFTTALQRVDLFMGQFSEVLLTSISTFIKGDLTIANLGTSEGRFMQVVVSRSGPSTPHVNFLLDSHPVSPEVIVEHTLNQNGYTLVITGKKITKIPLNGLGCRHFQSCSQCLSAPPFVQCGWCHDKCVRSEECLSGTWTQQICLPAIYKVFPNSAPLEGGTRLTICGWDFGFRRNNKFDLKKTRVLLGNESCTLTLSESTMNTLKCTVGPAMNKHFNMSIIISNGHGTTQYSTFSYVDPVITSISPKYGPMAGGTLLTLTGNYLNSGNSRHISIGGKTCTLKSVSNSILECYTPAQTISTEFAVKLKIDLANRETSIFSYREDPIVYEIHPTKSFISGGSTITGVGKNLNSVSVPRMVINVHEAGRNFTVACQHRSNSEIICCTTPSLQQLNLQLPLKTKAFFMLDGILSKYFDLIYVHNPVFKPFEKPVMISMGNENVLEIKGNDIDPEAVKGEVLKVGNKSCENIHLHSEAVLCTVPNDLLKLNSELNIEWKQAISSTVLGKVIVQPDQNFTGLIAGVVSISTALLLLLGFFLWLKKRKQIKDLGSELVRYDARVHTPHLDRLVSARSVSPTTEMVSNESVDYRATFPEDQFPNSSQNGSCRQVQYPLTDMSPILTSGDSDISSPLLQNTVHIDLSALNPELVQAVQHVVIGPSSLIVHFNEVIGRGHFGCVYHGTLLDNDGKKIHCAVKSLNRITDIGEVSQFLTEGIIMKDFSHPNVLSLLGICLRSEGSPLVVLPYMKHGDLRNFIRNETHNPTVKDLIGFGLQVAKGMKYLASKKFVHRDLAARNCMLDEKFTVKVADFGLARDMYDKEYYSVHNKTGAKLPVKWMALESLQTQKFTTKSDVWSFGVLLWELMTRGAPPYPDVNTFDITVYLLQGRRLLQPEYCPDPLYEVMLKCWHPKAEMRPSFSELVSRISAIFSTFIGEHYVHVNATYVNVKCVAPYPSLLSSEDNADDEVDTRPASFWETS

[9] = target: Serine/threonine-protein kinase 26 (Homo sapiens) (UniProt Q9P289); assay: Inhibition of recombinant human full length GST-tagged MST4 expressed in baculovirus expression system at 1 uM relative to control; outline: as §1
Sequence of Serine/threonine-protein kinase 26 (Homo sapiens) (Q9P289 2-416 limits assumed): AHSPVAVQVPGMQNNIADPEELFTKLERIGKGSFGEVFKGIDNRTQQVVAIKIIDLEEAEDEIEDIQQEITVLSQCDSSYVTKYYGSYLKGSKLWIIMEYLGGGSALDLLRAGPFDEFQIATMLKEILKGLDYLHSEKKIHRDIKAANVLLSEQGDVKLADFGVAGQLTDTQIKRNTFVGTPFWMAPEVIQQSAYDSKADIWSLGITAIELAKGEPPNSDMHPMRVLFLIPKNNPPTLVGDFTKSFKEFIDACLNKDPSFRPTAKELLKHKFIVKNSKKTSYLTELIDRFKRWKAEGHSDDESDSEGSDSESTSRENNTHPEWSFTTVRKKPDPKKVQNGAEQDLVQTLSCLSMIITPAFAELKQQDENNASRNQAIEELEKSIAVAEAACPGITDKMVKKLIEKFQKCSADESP

[10] = target: Myosin light chain kinase 2, skeletal/cardiac muscle (Homo sapiens) (UniProt Q9H1R3); assay: Inhibition of recombinant human full length GST-tagged MYLK2 expressed in baculovirus expression system at 1 uM relative to control; outline: as §1
Sequence of Myosin light chain kinase 2, skeletal/cardiac muscle (Homo sapiens) (Q9H1R3 whole entry): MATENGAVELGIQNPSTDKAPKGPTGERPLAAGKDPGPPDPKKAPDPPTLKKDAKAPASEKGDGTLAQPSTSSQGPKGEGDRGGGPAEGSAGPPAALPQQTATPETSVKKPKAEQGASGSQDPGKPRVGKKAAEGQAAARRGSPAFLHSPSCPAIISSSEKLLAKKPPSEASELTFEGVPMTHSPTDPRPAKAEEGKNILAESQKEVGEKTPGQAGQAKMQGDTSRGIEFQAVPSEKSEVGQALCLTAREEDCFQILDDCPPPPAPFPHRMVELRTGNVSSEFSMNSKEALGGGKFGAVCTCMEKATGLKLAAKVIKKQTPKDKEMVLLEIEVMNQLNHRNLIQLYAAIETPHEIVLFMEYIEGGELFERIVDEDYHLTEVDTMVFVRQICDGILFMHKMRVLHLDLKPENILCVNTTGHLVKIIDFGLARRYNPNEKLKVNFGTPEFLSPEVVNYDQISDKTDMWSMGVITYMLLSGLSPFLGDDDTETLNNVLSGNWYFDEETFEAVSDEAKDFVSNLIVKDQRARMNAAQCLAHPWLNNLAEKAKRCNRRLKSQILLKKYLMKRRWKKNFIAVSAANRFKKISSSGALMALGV

[11] = target: Protein kinase C beta type (Homo sapiens) (UniProt P05771); assay: Inhibition of recombinant human full length GST-tagged PRKCB2 expressed in insect cells at 1 uM relative to control; outline: as §1
Sequence of Protein kinase C beta type (Homo sapiens) (P05771 2-671 limits assumed): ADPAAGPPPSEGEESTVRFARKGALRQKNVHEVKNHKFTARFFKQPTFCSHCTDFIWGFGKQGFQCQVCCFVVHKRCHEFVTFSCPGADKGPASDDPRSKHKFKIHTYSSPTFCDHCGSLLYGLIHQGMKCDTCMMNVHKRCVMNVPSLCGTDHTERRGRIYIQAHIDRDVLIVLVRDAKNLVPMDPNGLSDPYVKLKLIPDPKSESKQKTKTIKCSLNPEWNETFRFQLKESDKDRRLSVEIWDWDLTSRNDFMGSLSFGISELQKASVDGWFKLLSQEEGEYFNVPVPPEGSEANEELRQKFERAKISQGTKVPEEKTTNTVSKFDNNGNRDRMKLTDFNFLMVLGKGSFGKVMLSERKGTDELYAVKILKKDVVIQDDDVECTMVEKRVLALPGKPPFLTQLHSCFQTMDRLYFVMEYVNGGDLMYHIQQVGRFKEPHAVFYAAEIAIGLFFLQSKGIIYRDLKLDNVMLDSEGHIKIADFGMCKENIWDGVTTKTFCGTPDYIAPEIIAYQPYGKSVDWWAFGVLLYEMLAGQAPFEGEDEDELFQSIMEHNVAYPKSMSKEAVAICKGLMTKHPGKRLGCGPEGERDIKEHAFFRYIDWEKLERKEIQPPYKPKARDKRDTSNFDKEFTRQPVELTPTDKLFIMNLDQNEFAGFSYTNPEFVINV

[12] = target: T3, Serine/threonine-protein kinase TAO2 (Homo sapiens) (UniProt Q9UL54); assay: Inhibition of recombinant human GST-tagged TAOK2 expressed in baculovirus expression system at 1 uM relative to control; outline: as §1
T3 sequence (whole entry): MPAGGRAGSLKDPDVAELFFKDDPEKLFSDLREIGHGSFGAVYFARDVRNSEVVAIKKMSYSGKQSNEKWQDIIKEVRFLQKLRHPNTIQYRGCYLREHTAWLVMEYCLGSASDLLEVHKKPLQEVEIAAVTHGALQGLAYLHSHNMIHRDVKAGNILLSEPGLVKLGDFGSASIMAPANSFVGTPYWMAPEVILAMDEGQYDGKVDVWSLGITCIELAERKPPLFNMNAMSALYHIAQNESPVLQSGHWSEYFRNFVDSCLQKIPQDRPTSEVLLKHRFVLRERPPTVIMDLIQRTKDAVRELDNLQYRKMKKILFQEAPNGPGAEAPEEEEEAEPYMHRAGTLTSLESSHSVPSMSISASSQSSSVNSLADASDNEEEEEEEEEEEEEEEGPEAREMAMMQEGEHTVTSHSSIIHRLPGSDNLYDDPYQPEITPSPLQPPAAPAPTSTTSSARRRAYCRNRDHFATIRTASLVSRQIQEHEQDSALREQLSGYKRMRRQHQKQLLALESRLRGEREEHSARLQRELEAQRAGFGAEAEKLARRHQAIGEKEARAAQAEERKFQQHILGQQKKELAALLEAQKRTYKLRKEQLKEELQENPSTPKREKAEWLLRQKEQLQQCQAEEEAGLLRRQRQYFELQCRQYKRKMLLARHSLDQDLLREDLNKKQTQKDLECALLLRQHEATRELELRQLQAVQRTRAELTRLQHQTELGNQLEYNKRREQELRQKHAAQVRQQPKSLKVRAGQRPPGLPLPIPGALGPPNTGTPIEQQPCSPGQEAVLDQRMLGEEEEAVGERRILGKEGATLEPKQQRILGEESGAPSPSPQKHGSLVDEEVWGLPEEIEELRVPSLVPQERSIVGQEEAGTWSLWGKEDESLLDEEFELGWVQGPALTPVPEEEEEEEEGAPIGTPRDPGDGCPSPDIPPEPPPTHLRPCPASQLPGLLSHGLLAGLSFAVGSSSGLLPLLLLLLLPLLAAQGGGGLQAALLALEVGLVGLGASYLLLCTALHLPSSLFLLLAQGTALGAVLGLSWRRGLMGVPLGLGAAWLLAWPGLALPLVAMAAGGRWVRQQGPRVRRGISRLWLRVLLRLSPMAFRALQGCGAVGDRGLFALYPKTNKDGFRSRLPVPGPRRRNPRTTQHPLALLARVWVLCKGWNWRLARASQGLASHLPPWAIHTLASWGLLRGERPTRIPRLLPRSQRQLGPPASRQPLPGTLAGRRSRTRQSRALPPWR

Sequence of Tyrosine-protein kinase ABL1 (Homo sapiens) (P00519 whole entry): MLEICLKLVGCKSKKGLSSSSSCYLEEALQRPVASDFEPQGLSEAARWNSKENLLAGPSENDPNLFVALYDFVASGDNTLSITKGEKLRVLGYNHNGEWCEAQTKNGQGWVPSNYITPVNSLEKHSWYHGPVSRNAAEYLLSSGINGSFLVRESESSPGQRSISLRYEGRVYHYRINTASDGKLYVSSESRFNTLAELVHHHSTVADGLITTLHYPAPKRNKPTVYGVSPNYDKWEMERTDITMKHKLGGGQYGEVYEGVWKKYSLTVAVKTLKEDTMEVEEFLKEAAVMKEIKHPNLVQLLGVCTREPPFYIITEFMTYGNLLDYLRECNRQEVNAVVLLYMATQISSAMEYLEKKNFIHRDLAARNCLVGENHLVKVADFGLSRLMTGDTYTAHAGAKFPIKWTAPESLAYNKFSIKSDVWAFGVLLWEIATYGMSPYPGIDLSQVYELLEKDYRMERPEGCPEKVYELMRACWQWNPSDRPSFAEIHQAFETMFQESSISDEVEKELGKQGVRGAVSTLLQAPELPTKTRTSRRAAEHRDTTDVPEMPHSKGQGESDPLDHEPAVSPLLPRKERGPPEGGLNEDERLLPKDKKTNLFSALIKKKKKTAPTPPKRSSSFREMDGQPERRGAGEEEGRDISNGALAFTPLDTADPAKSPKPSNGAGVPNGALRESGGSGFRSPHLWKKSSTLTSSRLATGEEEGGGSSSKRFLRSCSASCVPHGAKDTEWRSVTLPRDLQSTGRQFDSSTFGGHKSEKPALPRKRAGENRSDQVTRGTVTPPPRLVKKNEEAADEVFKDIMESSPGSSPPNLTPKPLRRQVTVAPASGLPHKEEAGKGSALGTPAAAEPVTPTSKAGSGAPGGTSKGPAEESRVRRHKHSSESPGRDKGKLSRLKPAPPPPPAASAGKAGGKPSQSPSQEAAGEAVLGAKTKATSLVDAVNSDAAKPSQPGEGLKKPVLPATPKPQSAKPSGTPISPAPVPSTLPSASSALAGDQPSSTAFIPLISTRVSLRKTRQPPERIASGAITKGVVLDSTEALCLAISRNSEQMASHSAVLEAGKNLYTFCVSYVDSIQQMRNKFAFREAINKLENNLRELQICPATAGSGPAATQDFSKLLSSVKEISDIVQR

SMILES | logD [1] | inhibition [2] [%] | inhibition [3] [%] | inhibition [4] [%] | inhibition [5] [%] | inhibition [6] [%] | inhibition [7] [%] | inhibition [8] [%] | inhibition [9] [%] | inhibition [10] [%] | inhibition [11] [%] | inhibition [12] [%]
COc1cc(C)c(C(N)=O)cc1C(=O)Nc1cccc(-c2nncn2C(C)C)n1 | 1.6 | 16 | 2 | -4 | 17 | 4 | 20 | 11 | 59 | 0 | 3 | 17
COc1ccc(S(N)(=O)=O)cc1C(=O)Nc1cccc(-c2nncn2C(C)C)n1 | 1.2 to 1.3 | -3 | -4 | -3 | -4 | 8 | 8 | 7 | 10 | 1 | 12 | -1
COc1cc(C)c(S(C)(=O)=O)cc1C(=O)Nc1cccc(-c2nncn2C(C)C)n1 | 1.7 | -6 | -1 | 5 | 2 | -6 | 2 | -6 | 14 | 3 | 12 | 2
COc1ccc(C(N)=O)cc1C(=O)Nc1cccc(-c2nncn2C(C)C)n1 | 1.5 | 16 | 3 | -5 | 34 | 13 | 19 | 5 | 35 | 7 | 9 | 11
COc1ccc(S(C)(=O)=O)cc1C(=O)Nc1cccc(-c2nncn2C(C)C)n1 | 1.3 | -4 | 11 | 0 | 1 | 4 | 6 | 7 | 14 | 0 | 5 | 0
COc1cc(C)c(S(N)(=O)=O)cc1C(=O)Nc1cccc(-c2nncn2C(C)C)n1 | 1.6 | 4 | 5 | 0 | 8 | 11 | 3 | -6 | 17 | 7 | 9 | -3
